Data set [1] in a line: Stability in phosphate buffer saline assessed as amount of parent drug released from cattle bone meal powder over 24 hrs. In kind it is ADME. A digest of the protocol: (§1)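 Washed bone-powder-bound prodrug was resuspended in PBS or 50% (v/v in PBS) human or rat serum and kept 24 h at 37 °C. The supernatant was extracted with 5 volumes of methanol, centrifuged, dried, redissolved in PBS and read by fluorescence. Release was derived from the difference between bound prodrug and regenerated drug. Identity was checked by CLSI MIC.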

In data set [2] the test system is Bone. The data set is described as follows: Binding affinity to bone assessed as drug level bound to cattle bone meal powder by fluorescence assay. In kind it is tissue-based. Set-up: concentration or dose not given beside the values. The following applies: Bos taurus; Bone element. A digest of the protocol: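 Drug or prodrug was suspended with bone meal powder in PBS and held 1 h at 37 °C to bind, then centrifuged. The pellet was washed three times with PBS, and all supernatants were read by fluorescence (ex/em 280/465 nm). Bound fraction was taken as […] prodrug relative to total input.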

Data set [3] has as its system Serum. The data set is described as follows: Stability in 50% human serum assessed as amount of parent drug released from cattle bone meal powder over 24 hrs. The format is ADME, cell-free. In outline: as §1
In data set [4] the test system is Serum. Kind of data set: Stability in 50% rat serum assessed as amount of parent drug released from cattle bone meal powder over 24 hrs. The format is ADME, cell-free. In outline:
as §1

For data set [5], the system named is Staphylococcus aureus. The data set is described as follows: Antibacterial activity against Staphylococcus aureus ATCC 13709 after 24 hrs by microdilution method. The format is functional. As to conditions: ATCC 13709, 24 h. In outline:
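Broth microdilution MIC per CLSI M7-A7 against S. aureus ATCC 13709.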

Data set [6] has as its system Staphylococcus aureus. Kind of data set: Protective effect against Staphylococcus aureus ATCC 13709-induced bone infection in CD rat at 10 mg/kg, iv administered as single dose 24 hrs after bacterial challenge. The format is functional, organism-based. Further details: dose 10 mg/kg.
For data set [7], the system named is Staphylococcus aureus. Kind of data set: Protective effect against Staphylococcus aureus ATCC 13709-induced bone infection in CD rat at 10 mg/kg, iv administered as single dose 2 days before bacterial challenge. The format is functional, organism-based. Set-up: dose 10 mg/kg. A digest of the protocol: (§2)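 Female CD rats (57–70 days, n = 5/group) received a single IV bolus in 0.9% saline before infection. Under isoflurane, tibiae were injected with 0.05 ml 5% sodium morrhuate, then S. aureus ATCC 13709 (ca. 5 × 10⁵ CFU/rat). At 24 h, tibiae were milled and cultured quantitatively. Read-out was log CFU/g bone (mean, SD; detection limit 2 log), compared by Dunnett or Kruskal–Wallis.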

The test system of data set [8] is Staphylococcus aureus. The data set is described as follows: Protective effect against Staphylococcus aureus ATCC 13709-induced bone infection in CD rat at 10 mg/kg, iv administered as single dose.
Data set [9] deals with Staphylococcus aureus. The data set is described as follows: Protective effect against Staphylococcus aureus ATCC 13709-induced bone infection in CD rat at 15.8 mg/kg, iv administered as single dose 2 days before bacterial challenge. Further details: dose 15.8 mg/kg. In kind it is functional, organism-based. A digest of the protocol:
as §2

In data set [10] the test system is Staphylococcus aureus. Kind of data set: Protective effect against Staphylococcus aureus ATCC 13709-induced bone infection in CD rat at 17.3 mg/kg, iv administered as single dose 2 days before bacterial challenge. The format is functional, organism-based. Set-up: dose 17.3 mg/kg. A digest of the protocol:
as §2

Converted amounts (≈) assume the structure as drawn. The source made the active and inactive calls. Bounds are passed on as bounds.

Take `COc1c(N2C[C@@H]3CCCN[C@@H]3C2)c(F)cc2c(=O)c(C(=O)SCCCC(P(=O)(O)O)P(=O)(O)O)cn(C3CC3)c12`: the Activity in data set [1] is 0.04%; in data set [2], 99.9%; in [3], 0.1%; in data set [4] it was 0.1%. In addition, the MIC (commonly the smallest concentration in the dilution series that meets the test's criterion for growth inhibition) in [5] is > 4 µg/mL.

In the case of `COc1c(N2CCNC(C)C2)c(F)cc2c(=O)c(C(=O)OCC(=O)NCCCC[C@@H](NC(=O)COC(=O)c3cn(C4CC4)c4c(OC)c(N5CCNC(C)C5)c(F)cc4c3=O)C(=O)NC(P(=O)(O)O)P(=O)(O)O)cn(C3CC3)c12` (some centres undefined), the Activity in data set [1] is 0.2%; in [2], 92.8%; in data set [3], 0.4%; in data set [4], 0.4%. Also, the minimal inhibitory concentration (MIC) in [5] was > 4 µg/mL.

Regarding `COc1c(N2C[C@@H]3CCCN[C@@H]3C2)c(F)cc2c(=O)c(C(=O)O)cn(C3CC3)c12` [MOXIFLOXACIN], the outcome in data set [6], in data set [7] and in [8] was inactive. In addition, the minimum inhibitory concentration (MIC) in [5] was 0.03 µg/mL (≈ 0.0747 µM).

As to `COc1c(N2C[C@@H]3CCCN[C@@H]3C2)c(F)cc2c(=O)c(C(=O)OCCCC(P(=O)(O)O)P(=O)(O)O)cn(C3CC3)c12`, the Activity in data set [2] stood at 93.8%. For the same compound, the MIC in data set [5] was > 4 µg/mL.

Consider `COc1c(N2CCNC(C)C2)c(F)cc2c(=O)c(C(=O)OCC(=O)N(C)C(P(=O)(O)O)P(=O)(O)O)cn(C3CC3)c12` (centres undefined), for which the Activity in data set [1] amounted to 1.1%; in [2], 90.4%; in data set [3], 0.6%; in [4], 0.9%. Also, the MIC in data set [5] was > 4 µg/mL.

In the case of `COc1c(N2CCNC(C)C2)c(F)cc2c(=O)c(C(=O)Oc3ccc(C(P(=O)(O)O)P(=O)(O)O)cc3)cn(C3CC3)c12` (centres undefined), the Activity in data set [1] worked out at 0.2%; in data set [2], 79.2%; in data set [3] it was 0.1%; in [4], 0.1%. Besides, the minimal inhibitory concentration (MIC) in data set [5] was > 4 µg/mL.

For `COc1c(N2C[C@@H]3CCCN[C@@H]3C2)c(F)cc2c(=O)c(C(=O)OCC(=O)NC(P(=O)(O)O)P(=O)(O)O)cn(C3CC3)c12`, the Activity in [1] worked out at 1.2%; in data set [2], 98.7%; in data set [3], 1.4%; in data set [4], 1.4%. Moreover, the result in data set [9] was Active. Also, the MIC in data set [5] is > 4 µg/mL.

For the compound `COc1c(N2CCNC(C)C2)c(F)cc2c(=O)c(C(=O)OCC(=O)NC(P(=O)(O)O)P(=O)(O)O)cn(C3CC3)c12` (centres undefined), the Activity in data set [1] was 2.7%; in [2], 91%; in data set [3], 1.6%; in [4] it was 1.3%. In data set [10], the outcome was Active. Moreover, in data set [5], the MIC was > 4 µg/mL.

Consider `COc1c(N2CCNC(C)C2)c(F)cc2c(=O)c(C(=O)OCC(=O)Nc3ccc(CC(P(=O)(O)O)P(=O)(O)O)cc3)cn(C3CC3)c12` (centres undefined), for which the Activity in data set [1] turned out to be 0.5%; in [2], 88.9%; in data set [3], 0.7%; in [4] it was 0.6%. Further, in data set [5], the MIC is > 4 µg/mL.

`COc1c(N2CCNC(C)C2)c(F)cc2c(=O)c(C(=O)O)cn(C3CC3)c12` (centres undefined) [GATIFLOXACIN]: the outcome in data set [7] and in data set [8] was inactive. The same compound gave an MIC in [5] of 0.06 µg/mL (≈ 0.16 µM).

Take `COc1c(N2C[C@@H]3CCCN[C@@H]3C2)c(F)cc2c(=O)c(C(=O)SCC(=O)NC(P(=O)(O)O)P(=O)(O)O)cn(C3CC3)c12`: the Activity in [1] stood at 0.3%; in [2] it was 99%; in [3], 0.5%; in data set [4], 0.4%. Also, the minimal inhibitory concentration (MIC) in data set [5] is > 4 µg/mL.

For `COc1c(N2C[C@@H]3CCCN[C@@H]3C2)c(F)cc2c(=O)c(C(=O)OCC(=O)N(C)C(P(=O)(O)O)P(=O)(O)O)cn(C3CC3)c12`, the Activity in data set [1] came to 0.3%; in data set [2], 97.3%; in [3], 0.8%; in data set [4], 0.7%. The MIC in data set [5] was > 4 µg/mL.

Consider `COc1c(N2C[C@@H]3CCCN[C@@H]3C2)c(F)cc2c(=O)c(C(=O)OCC(=O)Nc3ccc(CC(P(=O)(O)O)P(=O)(O)O)cc3)cn(C3CC3)c12`, for which the Activity in data set [1] came out at 0.6%; in data set [2], 97.2%; in data set [3], 1.2%; in [4] it was 1.3%. Further, the MIC in data set [5] was > 4 µg/mL.

Consider `COc1c(N2C[C@@H]3CCCN[C@@H]3C2)c(F)cc2c(=O)c(C(=O)OCCCCC(P(=O)(O)O)P(=O)(O)O)cn(C3CC3)c12`, for which the Activity in [1] was 0.01%; in [2], 92.7%. In [5], the MIC is > 4 µg/mL.

Turning to `COc1c(N2CCNC(C)C2)c(F)cc2c(=O)c(C(=O)SCCCC(P(=O)(O)O)P(=O)(O)O)cn(C3CC3)c12` (centres undefined), the Activity in data set [1] turned out to be 0.1%; in [2], 98.7%; in data set [3], 0.1%; in [4], 0.1%. In addition, in data set [5], the MIC is > 4 µg/mL.

The record behind these values is ChEMBL document CHEMBL1142457, “Bisphosphonated fluoroquinolone esters as osteotropic prodrugs for the prevention of osteomyelitis” (Bioorg Med Chem, 2008).
